KLK5 inh = blocks human kallikrein 5 protease activity; Q9Y337; recombinant hK5, fluorogenic AMC substrate cleavage; inhibition, % at 5 µM; actives 0.59% (n = 210,000); AID 873;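 active = inhibition of 40% or more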
Rce1 inhib = inhibitors of yeast Ras-converting enzyme; Q03530; yeast membranes, quenched prenylated peptide cleavage fluorescence; calls only; actives 0.27% (n = 290,000); AID 2563;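 active = fall in fluorescence gain of 50% or more versus controls, with final raw signal at or below 3038400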
FXIa inh = inhibitors of human coagulation factor XIa; inhibition, % at 5 µM; actives 0.14% (n = 220,000); P03951; purified FXIa, Boc-Glu-Ala-Arg-AMC fluorogenic substrate;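 active = inhibition of at least 40%; inactive = inhibition below 40%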;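 also: fluorescence of freed AMC excited at 355 nm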
FXIIa inh 1536 = blocks human coagulation factor XIIa protease activity; actives 0.3% (n = 220,000); purified FXIIa, Boc-QGR-AMC fluorogenic substrate, 2 h; AID 800; inhibition, % at 5 µM; in the data active = inhibition above about 40%
Thrombin inh = blocks human thrombin protease activity | alpha-thrombin, Boc-VPR-AMC fluorogenic substrate cleavage | actives 0.26% (n = 220,000) | AID 1046 | inhibition, % at 5 µM;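 active = inhibition at or above 40%; inactive = inhibition below 40%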
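System: Human alpha-thrombin protein | Medium: pH 7.5 Tris (50 mM) with NaCl 150 mM, Tween 20 0.05% | Times: Enzyme reaction carried out at room temperature | Detection: AMC fluorescence, 355/460 nm | Evaluation: Percent inhibition scaled between no-compound controls and no-enzyme blanks | Benchmarks: Enzyme without compound as high, wells lacking enzyme as low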
CTSL1 counter = blocks F. hepatica cathepsin L1 in PFM18AAP counter-screen; inhibition, % at 5.96 µM; actives 0.49% (n = 300,000); AID 1906; recombinant F. hepatica cathepsin L1, Z-Leu-Arg-MCA fluorescence;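 active = inhibition above the mean of all tested compounds plus 3 SD, set per screening campaign, cut at about 17% in these data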
Hits are given with their value; n = inactive. Sampled rows, rich in hits. Any-hit rate of the full collection: about 1.4%.

SMILES	KLK5 inh	Rce1 inhib	FXIa inh	FXIIa inh 1536	Thrombin inh	CTSL1 counter
O=C(NCC(c1cccnc1)N1CCOCC1)Oc1ccccc1 (configuration not stated)	n	n	n	n	n	n
O=C(O)CC1OCC=C2CN3CCC45c6ccccc6NC4C1C2CC35 (configuration not stated)	n	n	n	n	n	18
CCn1nc(-c2ccccc2)nc2c(=O)n(C)c(=O)nc1-2	n	n	n	n	n	114
COc1ccc(-c2nc3ccccc3c(=O)n2-c2ccc(OC)cc2)cc1	n	n	n	n	n	n
O=C(C1CC(c2ccc(Cl)c(Cl)c2)=NO1)N1CCC2(CC1)OCCO2 (configuration not stated)	n	n	n	48	n	n
O=C(O)CC1OCC=C2CN3CCC45C6=CC(=O)C(=O)C([N+](=O)[O-])=C6NC4C1C2CC35 (configuration not stated)	n	n	n	n	n	106
O=C(NC(C(Cl)Cl)N1CCOCC1)c1ccccc1 (configuration not stated)	n	n	n	n	n	68
O=C(Cn1ccc2ccccc2c1=O)NCC(=O)N1CCC2(CC1)OCCO2	n	n	n	n	n	n
O=C1/C(=C\c2ccccc2)C2OCC=C3CN4CCC56c7ccccc7N1C5C2C3CC46 (configuration not stated)	n	n	n	n	n	n
